The values that follow come from ChEMBL document CHEMBL4428072, “Pharmacophore Model To Discover OX1 and OX2 Orexin Receptor Ligands” (J Med Chem, 2016).

Assay [1] deals with T1, Orexin receptor type 2 (Homo sapiens, UniProt O43614).
T1 sequence (O43614 whole entry): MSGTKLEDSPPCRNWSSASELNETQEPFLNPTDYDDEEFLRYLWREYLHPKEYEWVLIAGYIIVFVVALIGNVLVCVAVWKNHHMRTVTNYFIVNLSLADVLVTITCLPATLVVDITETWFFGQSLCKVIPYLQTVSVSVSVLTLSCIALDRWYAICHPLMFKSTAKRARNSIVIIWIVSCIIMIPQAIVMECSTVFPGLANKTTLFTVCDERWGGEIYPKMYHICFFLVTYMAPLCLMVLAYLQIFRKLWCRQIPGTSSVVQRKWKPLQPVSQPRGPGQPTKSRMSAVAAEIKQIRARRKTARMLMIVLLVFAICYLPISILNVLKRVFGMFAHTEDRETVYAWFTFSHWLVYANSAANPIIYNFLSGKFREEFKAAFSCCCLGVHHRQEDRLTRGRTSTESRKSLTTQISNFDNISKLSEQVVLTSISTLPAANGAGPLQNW
Description: Displacement of [125I]-orexin A from human OX2 receptor expressed in […] after 90 mins by scintillation counting. In short, it runs like this:
(§1)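 Intact CHO-hOX1 or CHO-hOX2 cells in HBM + 0.1% stripped BSA + 30 μM dyngo 4a, preincubated 10 min (10 μM antagonist used to define nonspecific binding). 0.05 nM [125I]-orexin-A added with compound (10 nM–100 μM, 10-fold series). Incubated 90 min at room temperature, wells dried, scintillation counted. At least three experiments; IC50/Ki by nonlinear fitting.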

Assay [2] deals with T2, Orexin receptor type 2 (Homo sapiens) (UniProt O43614).
T2 sequence (whole entry): T1 sequence (O43614 whole entry)
The experiment in a line: Agonist activity at human OX2 receptor expressed in […] assessed as induction of Ca2+ elevation at 10 uM after 30 mins by FLIPR calcium 4 assay relative to orexin-A. Format: functional, cell-based. In short, it runs like this: (§2)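 CHO-hOX1 or CHO-hOX2 cells plated overnight at 1.5 × 10^4 cells/well, loaded with Calcium 4 dye in HBM + probenecid for 60 min at 37 °C. Fluorescence read at 485/525 nm, 37 °C. 30 s baseline, then compound at 10 μM (tested twice in validation; thrice at 1 and 10 μM in quadruplicate in characterization). Response expressed as % of orexin-A maximal response; background response measured within each experiment.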

Assay [3] concerns the target T3, Orexin/Hypocretin receptor type 1 (Homo sapiens) (UniProt O43613).
T3 sequence (whole entry): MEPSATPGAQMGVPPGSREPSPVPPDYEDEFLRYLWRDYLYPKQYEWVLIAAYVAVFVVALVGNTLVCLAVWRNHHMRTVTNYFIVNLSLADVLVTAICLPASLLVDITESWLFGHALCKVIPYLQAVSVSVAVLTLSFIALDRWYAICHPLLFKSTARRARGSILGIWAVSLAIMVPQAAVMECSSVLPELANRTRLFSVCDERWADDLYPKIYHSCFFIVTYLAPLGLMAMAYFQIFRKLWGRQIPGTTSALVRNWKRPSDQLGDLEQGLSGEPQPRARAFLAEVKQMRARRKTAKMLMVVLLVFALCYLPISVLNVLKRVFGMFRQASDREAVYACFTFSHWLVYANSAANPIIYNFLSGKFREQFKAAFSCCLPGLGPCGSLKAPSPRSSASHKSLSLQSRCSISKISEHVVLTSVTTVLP
The experiment in a line: Agonist activity at human OX1 receptor expressed in CHO cells assessed as induction of Ca2+ elevation at 5 uM after 2 mins by FLIPR calcium 4 assay relative to orexin-A. It counts as functional, cell-based. In a few lines: (§3)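 Screening in CHO-hOX1 or CHO-hOX2 cells loaded with Calcium 4 dye in HBM (137 mM NaCl, 20 mM Hepes, 1 mM CaCl2, pH 7.4) + probenecid. Fluorescence at 485/525 nm, 37 °C. 30 s baseline, compound added to 5 μM final and read for 120 s; the delayed response was read 30 min after addition for 30 s. Tested once in triplicate; % of full orexin-A activation.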

The species entered for assay [4] is Homo sapiens. The experiment in a line: Ratio of Ki for human OX1 receptor expressed in […] to Ki for human OX2 receptor expressed in […] by [125I]-orexin A displacement assay. Format: cell membranes. In a few lines: as §1
Assay [5] has as its target T3, Orexin/Hypocretin receptor type 1 (Homo sapiens). Description: Agonist activity at human OX1 receptor expressed in […] assessed as induction of Ca2+ elevation at 10 uM after 30 mins by FLIPR calcium 4 assay relative to orexin-A. It counts as functional, cell-based. In a few lines: as §2
For assay [6] the target is unchanged. Description: Agonist activity at human OX1 receptor expressed in […] assessed as induction of Ca2+ elevation at 10 uM after 30 mins by FLIPR back ground response. Format: functional, cell-based. In short, it runs like this: as §2
The target of assay [7] is T2, Orexin receptor type 2 (Homo sapiens). Description: Agonist activity at human OX2 receptor expressed in […] assessed as induction of Ca2+ elevation at 10 uM after 30 mins by FLIPR back ground response. It counts as functional, cell-based. In short, it runs like this: as §2
For assay [8] the target is unchanged. The following applies: CHO, at 10 µM.
Assay [9] has as its system CHO. Description: Induction Ca2+ levels in CHO cells at 1 uM by FLIPR calcium 4 assay. It counts as functional, cell-based. The following applies: Cricetulus griseus. In short, it runs like this:
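Control CHO cells lacking orexin receptors, loaded with Calcium 4 dye in HBM + probenecid for 60 min at 37 °C. Compound added (1 and 10 μM) and the Ca2+ fluorescence response read at 485/525 nm at 37 °C.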

Assay [10] deals with T3, Orexin/Hypocretin receptor type 1 (Homo sapiens). Description: Displacement of [125I]-orexin A from human OX1 receptor expressed in […] at 10 uM after 90 mins by scintillation counting. On the technique in general: Loss of bound radioactivity is the signal in a displacement assay; it reports binding, not function.
For assay [11] the target is unchanged. Description: Agonist activity at human OX1 receptor expressed in CHO cells assessed as induction of Ca2+ elevation at 5 uM after 30 mins by FLIPR calcium 4 assay relative to orexin-A. It counts as functional, cell-based. In a few lines:
as §3

The target of assay [12] is T2, Orexin receptor type 2 (Homo sapiens). Description: Agonist activity at human OX2 receptor expressed in CHO cells assessed as induction of Ca2+ elevation at 5 uM after 2 mins by FLIPR calcium 4 assay relative to orexin-A. It counts as functional, cell-based. In a few lines:
as §3

Active and inactive are the calls of the source. The rule behind the calls is not given here.

Turning to `COC(=O)CN(C(C)=O)C(c1ccccc1)c1cc(Br)ccc1NC(=O)c1ccccc1Cl` (stereo not drawn), in [1], the IC50 (usually the concentration that inhibits the measured activity by half) is 1700 nM. Further, the affinity in assay [1], expressed as Ki, was 2500 nM. Further, the Activity in assay [2] was 1 to 3.7%; in [5] it was 7.3%. For the same molecule, the result in assay [3], in assay [11] and in [12] was Active. The Ratio Ki in assay [4] was 10. Moreover, the fold change (FC) in [6] is 3.4; in [7] it was 1.4 to 2.2. Further, the inhibition in assay [8] and in assay [10] was above 70% throughout. Besides, the result in assay [9] was inactive.
